Test system: MS2 coat protein
Assay: apparent Kd, MS2 coat protein; higher = weaker binding; RNA-MaP array; FMN 200 µM where present
Summary of the method: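 On Illumina sequencing-chip clusters, designs were transcribed by stalled E. coli RNA polymerase and titrated with SNAP-549-labelled MS2 coat protein (0.7 or 1.5 nM, doubling to 3 µM), without and then with constant ligand, in 100 mM Tris-HCl pH 7.5, 80 mM KCl, 4 mM MgCl2, BSA, DTT, yeast tRNA and Tween-20. Apparent Kd is the median of filtered per-cluster curve fits to green signal normalised to red-channel RNA signal and control-cluster median Fmax.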

[1] = designed as: OFF switch for flavin mononucleotide, no ligand
[2] = ligand present: flavin mononucleotide, designed as: OFF switch for flavin mononucleotide
[3] = designed as: ON switch for flavin mononucleotide, no ligand
[4] = ligand present: flavin mononucleotide, designed as: ON switch for flavin mononucleotide

Row | Sequence | apparent Kd [1] [µM] | apparent Kd [2] [µM] | apparent Kd [3] [µM] | apparent Kd [4] [µM]
1 | GCGUGACAUGAGGAUCACCCAUGUGAGGAUAUCUGGAUACUCUUUAUUUUAGAUAUCCAGAGAAGGCACAUGCU | 0.217 | 0.151 | – | –
2 | CGUACGUCAGGAUAUCUGAUGUCUAACUUCGGUUAGACAUCAGAGAAGGGACAUGAGGAUCACCCAUGUACGAG | 0.0883 | 0.105 | – | –
3 | UAGAAGUCAGGAUAUCCAUGGCGGCACUUGCGUGGUGGCGUGGAGAAGGGACAUGAGGAUCACCCAUGUAAAGC | 0.0487 | 0.037 | – | –
4 | GUGACGGAUGUAGGAUAUGCUGACCAAUGGUCAGCAGAAGGACAUGAGGAUCACCCAUGUCAUCCUUAUAAUAAAUACCGUCAC | – | 0.0183 | – | –
5 | CCGGAUAUGCAGGAUAUCGAAUCGGAAACGAUUCGAGAAGGGUAUACAUGAGGAUCACCCAUGUGUCCUACCGG | 0.0249 | 0.0316 | – | –
6 | AAUAAUAAUGUCAGGAUAUCUAGAGCUUCGGCUCUAGAGAAGGGACAUGAGGAUCACCCAUGUCACUCAAUAAU | 0.0162 | 0.0272 | – | –
7 | AUUGUUCGAGAGAAGGGAACAUGAGGAUCACCCAUGUUACCUCACCCGGUGACGGAACUCCAAGUUCAGGAUAUCUCGAGCGAU | 0.00764 | 0.016 | – | –
8 | AGUGUCAUCGAGAAGGCCUCAACAUGAGGAUCACCCAUGUUGCAAAAUGGGAGGAUAUCGCGCGUUCUAAAACGUUUCGUAGCA | – | – | 0.0541 | 0.018
9 | AAGGUGAGUCAAGGAUAUCCGGGCUGAAUGCCAGGAGAAGGUGACAUGAGGAUCACCCAUGUCUCUCCGAGCAUGGUAUUCUCA | 0.148 | 0.138 | – | –
10 | GACGGAUGUAUAGGAUAUGCUGAGGAAUACUCAGCAGAAGGAUACAUGAGGAUCACCCAUGUAAUAAUAAUAAUAAUAACCGUC | 0.0124 | 0.0275 | – | –
11 | AUCAUCCUAGGAUAUACAUGGAUAUACAUUCAUGUGGACCUACAUGAGGAUCACCCAUGUAGAAGGAGGAUGAU | 0.0334 | 0.0888 | – | –
12 | AAAAAGGGAGGAUAUACAUGAGGAUCACCCAUGUAAAAAAAAACAAAAAAAAAAAAAAGUAGAAGGCCCAAAAA | 0.0548 | 0.0478 | – | –
13 | AAUUCACAUGAGGAUCACCCAUGUCAGGAUAUGGUUUCACGUGUUUCGGUGCGUGAGGCCAGAAGGGACAGCUA | 0.0584 | 0.087 | – | –
14 | CAGUGCAAUGUAGGAUAUGCUCAGGAAUACUGAGCAGAAGGACAUGAGGAUCACCCAUGUAAAAUGAAAGAUAAUAAAGCACUG | 0.0161 | 0.051 | – | –
15 | GACUGCUGAGGAUAUACAUGAGGAUCACCCAUGUGCUUCAGCUACGAGAGUAGCAUUGGUAGAAGGUAGUAGUC | 0.0121 | 0.0221 | – | –
16 | AUGCCCGGAGGAUAUACACUAAAAGUCCGGUGCUAGGGUAGACAUGAGGAUCACCCAUGUAGAAGGCCGAGGCA | 0.0532 | 0.101 | – | –
17 | UCCUGGCGAGGAUAUACAAAGAUUUUUUCGUUUUGUUACGAACAUGAGGAUCACCCAUGUAGAAGGUGCUGCUG | 0.204 | 0.193 | – | –
18 | GUCCAGUUAGGAUAUCAAUGCCACAACAUGAGGAUCACCCAUGUUUGGGUCCCUCACCAAUGAGAAGGAACGGGAC | 0.0347 | 0.0991 | – | –
19 | UGGGUGGUAUGAGGAUAUGCGCGCGAAACGCGCGCAGAAGGCAUGUCAAUAGACAUGAGGAUCACCCAUGUAUUAUCCAUCCAA | – | – | 0.412 | 0.0283

Row | Sequence | apparent Kd [1] [µM] | apparent Kd [2] [µM] | apparent Kd [3] [µM] | apparent Kd [4] [µM]
20 | GGGUACAUCGGAGGAUAUCAUGUAAAUACAUGAGGAUCACCCAUGUCGAUGGAGACAUCGGAGGUUGAGAAGGCCGAUGUACCG | – | – | 0.961 | 0.0185
21 | GUCAUGUCAGGAUAUUUUGGUCAACUCAUCGGUCGACCCUAAGAGAAGGGACAUGAGGAUCACCCAUGUUCGCA | 0.0268 | 0.0779 | – | –
22 | GGUUGGCGAGGAUAUACAUGAGGAUCACCCAUGUGAGAGAAAAAAGUGAGUAAGAAAAGUAGAAGGCGCUGACG | 0.0401 | 0.302 | – | –
23 | CCGGCUUAGGAGGAUAUAGGAGUCGAUAGACACCUAGAAGGCCUAACAUGAGGAUCACCCAUGUGUCCUACCGG | 0.0178 | 0.0615 | – | –
24 | AAGGUAUACUGAGGAUAUCCGUGGGUAUAUGGGUCUAGGAACAUGAGGAUCACCCAUGUUCCCUAGGAGAAGGCAGGACAUUAA | 0.025 | 0.0336 | – | –
25 | GCCAGGCAUGUAGGAUAUCCAUUGCGUCGCGUUGGAGAAGGGCAGCACACAUGAGGAUCACCCAUGUGGUCUCCCAUGUAGUGU | 0.163 | 0.206 | – | –
26 | GUAUCGUGAGGAUAUCAUGAUUGACUUAGUUUAUGUCAGCGUGAGAAGGCACAUGAGGAUCACCCAUGUGAUUA | 0.0247 | 0.0549 | – | –
27 | GUCAUGUGAGGAUAUGUAGCCACGAAAUCUUGUAGAGGCAGACAGAAGGCACAUGAGGAUCACCCAUGUGUUUU | 0.0316 | 0.258 | – | –
28 | GUCCCGUCUAGCUUCAGCACAUGAGGAUCACCCAUGUCCUAGAGAAGGGCCUAGAGUUAUCAAAGGCAGGAUAUCUGCACAUGG | 0.0307 | 0.0477 | – | –
29 | GGAUUACAUGAGGAUCACCCAUGUGAGGAUAUCGAUGUCCUGUAAUUCGUGCGGGACUCGAGAAGGCACUUGGA | 0.0513 | 0.168 | – | –
30 | UGAUAACAUGAGGAUCACCCAUGUCAGGAUAUAAAUUGAGCUCCUUGGACGCCACCGUUUAGAAGGGACGCAUG | 0.0237 | 0.0227 | – | –
31 | UUAAAUUAGUAGAAGGACGGUGAGUAAGAAGUCGUAGGAUAUACAUAAGACAUGAGGAUCACCCAUGUAAGUUUGUUGGGUAUG | 0.0441 | 0.0384 | – | –
32 | UACGCCUAGGAGAAGGGCCCACUAUAGGGUAAAUGCUGUUCUCACAUGAGGAUCACCCAUGUGCGGCAGGAUAUCCACGCGUAC | 0.00825 | 0.039 | – | –
33 | AAAAAAAAGGGUGAGGAUAUCGAAAAAAAAACAUGAGGAUCACCCAUGUGAAAAAAAAAAAAAUGCGAGAAGGCACUAAAAAAAAA | – | – | 0.151 | 0.0456
34 | AUUACCAGAGGAUAUGCGAGGGUGUACCUCCCACAGCGAAAACAUGAGGAUCACCCAUGUAGAAGGCUGAACAU | 0.0567 | 0.0463 | – | –
35 | CGCAUCUCUUCAAUUCCUUCACAUGAGGAUCACCCAUGUAGGGAGGAUAUGCAAGCCUAUUGGCGGCAGAAGGCCCUGCAAUGG | 0.177 | 0.0869 | – | –
36 | ACAUAAAUUCGAGGAUAUCGGUGAUAUAAUUUACGAGAAGGCGAUAAAAGUUAUAAACUUAUAGACAUGAGGAUCACCCAUGUA | – | – | 0.031 | 0.0307
37 | UUUAUGUGAGGAUAUAGUACUCCUUCUAUUAUUAUUGAGUACUAGAAGGCACAUGAGGAUCACCCAUGUAGUAC | 0.03 | 0.0483 | – | –
38 | UUGGACGUCGUAGGAUAUGUAGGAUAUUCCUACAUGAGGAUCACCCAUGUUGACAUGGAAGAAGGACAGAAGGACGAUCUCCAU | – | – | 0.36 | 0.00549

Row | Sequence | apparent Kd [1] [µM] | apparent Kd [2] [µM] | apparent Kd [3] [µM] | apparent Kd [4] [µM]
39 | AGCUGUGGCCGAGGAUAUCUGUUCCAUAUAACCGAAAUAUAAUCGGACAUGAGGAUCACCCAUGUAGAGAAGGCGGUCUCAGCA | 0.0227 | 0.0248 | – | –
40 | GUGGAGUAAGGAUAUACAUGAGGAUCACCCAUGUGAGGGUAUGAGAAGGGAAUGAGAGGUAGAAGGUACGAGGG | 0.172 | 0.107 | – | –
41 | UCAGGCUUCGAGAAGGACAUGAGGAUCACCCAUGUGCGUGUAAAACAGCCAAAAGGCUGCAUCAUGUAGGAUAUCGGAGUCUGC | 0.279 | 0.192 | – | –
42 | GGAUAGGACAGAGGAUAUACGUGCCAGAGAUACUAGCAAAAUUUCCUCACAUGAGGAUCACCCAUGUAGAAGGCUGUCCUAUCG | 0.0336 | 0.293 | – | –
43 | GUGCGAGCCACAGGAUAUCUACAGAUUUAUCGUAGAGAAGGGUGACCUCGUGCACCACAUGAGGAUCACCCAUGUAACUAGGCG | – | – | 0.0196 | 0.0363
44 | UAUUCUAGAUAGGAUAUACUUUUUUUUUUUUUCGUAGAAGGAUCUACAUGAGGAUCACCCAUGUUUUCAGCAGU | 0.0445 | 0.0384 | – | –
45 | UUGAUGUCAUCAGGAUAUAGUAUUUAAGACAUAUCUUCUUUCAAACAUGAGGAUCACCCAUGUCGCUAGAAGGGAUUAUUGAUU | 0.0168 | 0.013 | – | –
46 | GGUUUUGUGUAAGGAUAUGCAUCACUGAGAAAUUUAGUGAGGAAGAUCACAUGAGGAUCACCCAUGUAGAAGGUACACAUGUGG | 0.0579 | 0.0892 | – | –
47 | AGAUUGCAUGAGGAUAUCGUAUUAGAUAUAAUGCGAGAAGGCAUGACAUGAGGAUCACCCAUGUAGUGUGGGUU | 0.0559 | 0.0402 | – | –
48 | AGCUACGUUUCGUAGCAGUGUCAUCGAGAAGGCCUCAUUACAUGAGGAUCACCCAUGUGAGCAUGGGAGGAUAUCGAUGAUACA | – | – | 0.406 | 0.129
49 | UUAUAUAAUGUGAGGAUAUGCUGGUCGAGAGAUCAGCAGAAGGCACAUGAGGAUCACCCAUGUAGUAAAUUUUA | 0.0225 | 0.0259 | – | –
50 | ACAUGAGGAUCACCCAUGUUGCGAGUAGAAGGCUAUAAGAAACGGGAUGAAGAAAUCCACGCAAUAGAGGAUAUACGAAUUGGA | – | – | 0.0121 | 0.00778
51 | GGUACUCAAAGAGUACGGAGUCGAACAUGAGGAUCACCCAUGUAGGAUAUGCGAGUUUUGAAUUUGCAGAAGGACAUUUGCAGC | 0.00962 | 0.0112 | – | –
52 | UUUAUAUAGUAAGGAUAUGUAUUAAUUUUAUAGACAGAAGGUACUGACAUGAGGAUCACCCAUGUUUUAGUGUGGGCAUGUAGU | 0.358 | 0.549 | – | –
53 | AAAAAACAUGAGGAUCACCCAUGUAAAAAAAAUAGAGGAUAUGGGUGAUCCAAAAAAAAACCAGAAGGCUAAAAAA | – | – | 0.0182 | 0.0166
54 | AAAAAACAUGAGGAUCACCCAUGUCUUCGGACAUGAGGAUAUGUACAGACUUCGGUCUGUACAGAAGGCAUGUCAA | – | – | 0.166 | 0.0232
55 | AGUAGAUCAGGAUAUACGUGAAAGGUCAAAGUGUCCCUACUACAUGAGGAUCACCCAUGUAGAAGGGAUCUACA | 0.0134 | 0.0146 | – | –
56 | UUGGACGUCGUAGGAUAUGUAGGAUAUUCCUACAUGAGGAUCACCCAUGUUCACAUGGAAGAAGGACAGAAGGACGAUGUCCAU | – | – | 0.502 | 0.0058

Source: the EternaBench riboswitch data
